We go through 13 compounds from PubChem BioAssay.

Assay [1] in a line: RPL19A-GFP modulators, yeast TOR pathway, confirmation, cell-based, S. cerevisiae, flow cytometry, cherry picks, mother/daughter gates (AID 2270;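 active means GFP response below 50% of the DMSO control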). To be noted: S. cerevisiae RPL19A-GFP strain, 3 h, at 10 µM, stronger effect = lower value, 100 = same GFP as DMSO wells.
The nature of assay [2]: LAP4-GFP expression modulators in yeast, confirmation, cell-based, cherry picks, flow cytometry, mother/daughter gates (AID 2271;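 active means GFP response above 150% of the DMSO control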;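 further: ratio of sample to DMSO plate mean so 100% equals DMSO level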). The settings on record: S. cerevisiae LAP4-GFP strain, 3 h, at 10 µM, stronger effect = higher value, 100 means same as DMSO control. An outline of the steps:
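System – GFP-fusion yeast strain · Amount – 0.2 OD600 cells · Buffer or medium – SC growth medium · Dosing – single test-compound dose, 10 µM final · Schedule – 3 h treatment at 30 °C with rotation · Detection – GFP by flow cytometry · Read-out – per-gate (all, mother, daughter) GFP response vs DMSO · Benchmarks – positive rapamycin (400 ng/mL), negative DMSO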

Assay [3] can be described thus: modulators of MEP2-GFP levels in yeast, confirmation, S. cerevisiae, flow cytometry GFP, cherry picks (AID 2272;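 active means GFP response above 150% of the DMSO control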;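 further: ratio of well signal to plate DMSO mean so 100% equals DMSO level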). The settings on record: S. cerevisiae MEP2-GFP strain, 3 h, at 10 µM, stronger effect = higher value.
A short description of assay [4]: AGP1-GFP expression modulators, hit retest, confirmation, cell-based, flow cytometry, S. cerevisiae, cherry picks (AID 2273).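 Further: median GFP channel fluorescence over the whole cell population gate.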 The settings on record: S. cerevisiae AGP1-GFP strain, 3 h, at 10 µM.
Assay [5] can be described thus: modulators of CIT2-GFP expression in yeast, confirmation, S. cerevisiae, GFP fusion, cherry picks, mother/daughter gates (AID 2274). To be noted: S. cerevisiae CIT2-GFP strain, flow cytometry, 3 h, at 10 µM, stronger effect = higher value.
[6] abbreviates: measured here: daughter cell gate.
[7] abbreviates: measured here: mother cell gate.
Setting [8] is: measured here: daughter cell gate response.
[9] abbreviates: measured here: mother cell gate response.

Activity calls are given as the source filed them.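 How the source made its calls, unless noted: active means GFP response above 150% of the DMSO level; inconclusive means fewer than 70 events counted for a yeast strain; inactive means the rest.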

Take `O=C1CC(c2ccccc2)CN1S(=O)(=O)c1ccccc1` (stereo not drawn): the GFP response vs DMSO in assay [1] was 98.4% (inactive); in assay [1] (setting [6]), 96.4%; in assay [1] (setting [7]), 98.9%; in assay [3], 105% (inactive). The GFP response relative to DMSO in assay [2] is 97.9% (inactive); in assay [2] (setting [8]), 99.2%; in assay [2] (setting [9]), 97.2%. Moreover, the GFP response, % of DMSO was 101% (inactive) in assay [4], 103% (inactive) in assay [5], 103% in assay [5] (setting [6]) and 103% in assay [5] (setting [7]).

`COc1cc(/C=C2\N=C(C)OC2=O)cc(Cl)c1OC(C)=O`: the GFP response vs DMSO was 107% (inactive) in assay [1], 109% in assay [1] (setting [6]), 102% in assay [1] (setting [7]) and 105% (inactive) in assay [3]. The GFP response relative to DMSO in assay [2] was 117% (inactive); in assay [2] (setting [8]), 115%; in assay [2] (setting [9]), 118%. For the same compound, the GFP response, % of DMSO in assay [4] is 99.8% (inactive); in assay [5], 108% (inactive); in assay [5] (setting [6]), 112%; in assay [5] (setting [7]) it was 103%.

Consider `O=C(OCc1cc(Cl)ccc1OC(F)F)c1ccc([N+](=O)[O-])o1`, for which the GFP response vs DMSO in assay [1] was 97% (inactive); in assay [1] (setting [6]), 99.8%; in assay [1] (setting [7]) it was 94%; in assay [3], 100% (inactive). Further, the GFP response relative to DMSO in assay [2] was 114% (inactive); in assay [2] (setting [8]) it was 110%; in assay [2] (setting [9]), 120%. Moreover, the GFP response, % of DMSO in assay [4] was 95.7% (inactive); in assay [5], 95.2% (inactive); in assay [5] (setting [6]), 98.1%; in assay [5] (setting [7]), 92.3%.

Consider `Cc1ccc(CS(=O)(=O)c2ncc(Cl)c(C(=O)Nc3nnc(C)s3)n2)cc1`, for which the GFP response vs DMSO in assay [1] is 99.6% (inactive); in assay [1] (setting [6]) it was 99.8%; in assay [1] (setting [7]), 98.6%; in assay [3] it was 101% (inactive). The GFP response relative to DMSO in assay [2] is 102% (inactive); in assay [2] (setting [8]) it was 104%; in assay [2] (setting [9]), 104%. For the same compound, the GFP response, % of DMSO in assay [4] was 113% (inactive); in assay [5], 103% (inactive); in assay [5] (setting [6]), 99.3%; in assay [5] (setting [7]), 104%.

`CCCOc1ccc(C(=O)NNC(=S)NC(=O)CC)cc1`: the GFP response vs DMSO in assay [1] is 126% (inactive); in assay [1] (setting [6]) it was 103%; in assay [1] (setting [7]), 117%; in assay [3], 139% (inactive). Further, the values for the GFP response relative to DMSO in assay [2], in assay [2] (setting [8]) and in assay [2] (setting [9]) were 181% (active), 120% and 169%, respectively. Besides, the GFP response, % of DMSO is 130% (inactive) in assay [4], 132% (inactive) in assay [5], 121% in assay [5] (setting [6]) and 117% in assay [5] (setting [7]).

With `Cn1ncc2c(O/N=C(\N)c3ccc(C(C)(C)C)cc3)ncnc21`, the GFP response vs DMSO is 92.7% (inactive) in assay [1], 92% in assay [1] (setting [6]), 87.9% in assay [1] (setting [7]) and 121% (inactive) in assay [3]. The GFP response relative to DMSO in assay [2] was 143% (inactive); in assay [2] (setting [8]) it was 96.6%; in assay [2] (setting [9]), 162%. The GFP response, % of DMSO was 106% (inactive) in assay [4], 182% (active) in assay [5], 114% in assay [5] (setting [6]) and 155% in assay [5] (setting [7]).

For the compound `COc1cc(NC(C)=O)ccc1NC(=O)c1cc2ccccc2o1`, the GFP response vs DMSO was 99% (inactive) in assay [1], 97.8% in assay [1] (setting [6]), 98.2% in assay [1] (setting [7]) and 100% (inactive) in assay [3]. The GFP response relative to DMSO in assay [2] was 95% (inactive); in assay [2] (setting [8]) it was 97.2%; in assay [2] (setting [9]), 96.2%. The GFP response, % of DMSO is 102% (inactive) in assay [4], 100% (inactive) in assay [5], 98.1% in assay [5] (setting [6]) and 101% in assay [5] (setting [7]).

`CCOc1ccccc1NC(=O)c1nc(S(=O)(=O)Cc2cccc(C)c2)ncc1Cl`: the GFP response vs DMSO was 101% (inactive) in assay [1], 100% in assay [1] (setting [6]), 101% in assay [1] (setting [7]) and 100% (inactive) in assay [3]. In addition, the values for the GFP response relative to DMSO in assay [2], in assay [2] (setting [8]) and in assay [2] (setting [9]) were 101% (inactive), 102% and 103%, respectively. Moreover, the GFP response, % of DMSO in assay [4] is 101% (inactive); in assay [5], 97.8% (inactive); in assay [5] (setting [6]), 96.5%; in assay [5] (setting [7]), 98.7%.

As for `Cc1ccc(C(=O)Sc2cccccc2=O)cc1`, the GFP response vs DMSO in assay [1] was 101% (inactive); in assay [1] (setting [6]), 99.4%; in assay [1] (setting [7]), 99%; in assay [3] it was 132% (inactive). For the same compound, the GFP response relative to DMSO in assay [2] is 313% (active); in assay [2] (setting [8]) it was 281%; in assay [2] (setting [9]) it was 315%. Besides, the GFP response, % of DMSO is 104% (inactive) in assay [4], 90.9% (inactive) in assay [5], 93.7% in assay [5] (setting [6]) and 84.8% in assay [5] (setting [7]).

On to `COC(=O)Cn1nc(-c2ccccc2)c2cc(Cl)ccc21`, for which the GFP response vs DMSO in assay [1] was 101% (inactive); in assay [1] (setting [6]) it was 100%; in assay [1] (setting [7]), 101%; in assay [3], 109% (inactive). In addition, the GFP response relative to DMSO is 104% (inactive) in assay [2], 104% in assay [2] (setting [8]) and 104% in assay [2] (setting [9]). Besides, the GFP response, % of DMSO in assay [4] was 102% (inactive); in assay [5], 114% (inactive); in assay [5] (setting [6]), 116%; in assay [5] (setting [7]), 112%.

Consider `CC(C)c1nnc(NC(=O)c2nc(S(=O)(=O)Cc3ccccc3F)ncc2Cl)s1`, for which the GFP response vs DMSO in assay [1] was 98.4% (inactive); in assay [1] (setting [6]), 97.8%; in assay [1] (setting [7]), 99.2%; in assay [3], 110% (inactive). The results for the GFP response relative to DMSO in assay [2], in assay [2] (setting [8]) and in assay [2] (setting [9]) were 108% (inactive), 107% and 107%, respectively. The GFP response, % of DMSO in assay [4] is 101% (inactive); in assay [5] it was 102% (inactive); in assay [5] (setting [6]), 102%; in assay [5] (setting [7]) it was 100%.

In the case of `N#C/C(=C\c1c(N2CCCCCC2)nc2ccccn2c1=O)C(=O)NCc1ccco1`, the GFP response vs DMSO in assay [1] was 96% (inactive); in assay [1] (setting [6]), 97.9%; in assay [1] (setting [7]), 96.2%; in assay [3], 98.3% (inactive). In addition, the GFP response relative to DMSO is 92.8% (inactive) in assay [2], 96% in assay [2] (setting [8]) and 92.9% in assay [2] (setting [9]). Besides, the GFP response, % of DMSO in assay [4] was 95.6% (inactive); in assay [5] it was 96.9% (inactive); in assay [5] (setting [6]), 99.1%; in assay [5] (setting [7]), 96.1%.

Regarding `COc1ccc(CCNC2=C(Cl)C(=O)N(CCc3ccc(OC)c(OC)c3)C2=O)cc1OC`, the GFP response vs DMSO is 99.1% (inactive) in assay [1], 98.5% in assay [1] (setting [6]), 99.3% in assay [1] (setting [7]) and 108% (inactive) in assay [3]. Besides, the GFP response relative to DMSO is 100% (inactive) in assay [2], 99.3% in assay [2] (setting [8]) and 100% in assay [2] (setting [9]). The GFP response, % of DMSO in assay [4] is 101% (inactive); in assay [5] it was 95% (inactive); in assay [5] (setting [6]), 98.3%; in assay [5] (setting [7]), 93.3%.
